Rows were chosen to be rich in hits. Some 1.3% of all compounds tested hit in one or more screens of this group.
CendR NRP1 mod: modulators of CendR peptide binding to NRP-1, primary screen, biochemical, fluorescence polarization, uHTS; actives 0.85% (n = 360,000); inhibition, % at 25 µM; AID 602438, 2012; FAM-RPARPAR peptide binding to NRP-1; Neuropilin-1 (Homo sapiens), O14786;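 active = inhibition or corrected inhibition above about 18%, plus a signal ratio from 0.5 to 1.5, limit read from the data, passing the limit was not always enough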
Target sequence (O14786 whole entry, looked up): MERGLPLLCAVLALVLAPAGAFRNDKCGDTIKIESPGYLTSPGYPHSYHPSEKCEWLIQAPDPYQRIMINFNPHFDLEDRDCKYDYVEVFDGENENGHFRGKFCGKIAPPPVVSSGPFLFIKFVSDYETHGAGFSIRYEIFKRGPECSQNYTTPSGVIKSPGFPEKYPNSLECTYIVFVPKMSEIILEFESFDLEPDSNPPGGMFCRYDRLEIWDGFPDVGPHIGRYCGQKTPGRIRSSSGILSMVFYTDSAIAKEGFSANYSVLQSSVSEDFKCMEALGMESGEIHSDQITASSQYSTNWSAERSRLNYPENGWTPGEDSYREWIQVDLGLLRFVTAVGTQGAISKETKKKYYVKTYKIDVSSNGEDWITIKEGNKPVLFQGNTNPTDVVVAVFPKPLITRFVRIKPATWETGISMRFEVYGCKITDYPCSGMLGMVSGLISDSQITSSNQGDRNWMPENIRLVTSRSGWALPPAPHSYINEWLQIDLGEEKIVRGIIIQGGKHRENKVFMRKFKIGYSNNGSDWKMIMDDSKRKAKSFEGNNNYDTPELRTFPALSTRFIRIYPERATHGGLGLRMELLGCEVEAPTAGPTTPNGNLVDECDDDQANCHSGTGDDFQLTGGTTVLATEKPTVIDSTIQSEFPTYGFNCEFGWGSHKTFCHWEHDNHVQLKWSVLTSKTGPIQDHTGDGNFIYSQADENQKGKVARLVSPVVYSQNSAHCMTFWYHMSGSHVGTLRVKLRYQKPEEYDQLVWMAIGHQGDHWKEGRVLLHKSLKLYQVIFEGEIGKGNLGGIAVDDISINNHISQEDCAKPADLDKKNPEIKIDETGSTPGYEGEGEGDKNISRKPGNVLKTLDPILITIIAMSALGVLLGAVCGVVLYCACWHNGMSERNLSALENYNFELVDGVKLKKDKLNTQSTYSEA
aDG glyco up: activators of alpha-DG glycosylation, primary screen, uHTS, Pro5-aDG cells, AlphaScreen; activation, % at 10 µM; actives 0.22% (n = 360,000); AID 624168, 2012; alpha-DG glycosylation AlphaScreen (IIH6); 0% Pro5, 100% B10-LARGE cell signal;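 active = activation of at least 8% versus controls, or a plate z-score of at least 8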;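 also: Pro5 are CHO cells carrying HIG-tagged alpha-DG that lacks glycosylation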
DDE Tn6 FP inh: inhibitors of Tn6 peptide binding to fibrin DD(E), primary screen, biochemical, fluorescence polarization, human fibrin, Tn6 probe | Fibrinogen beta chain (Homo sapiens), P02675 | Fibrin DD(E) TRITC-Tn6 fluorescence polarization displacement | AID 720509, 2013 | inhibition, % at 8.3 µM | actives 0.21% (n = 370,000);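 active = inhibition above a per-campaign cutoff: mean of compounds within control limits plus 3 SD, cut at about 15% in these data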
Tn7 DDE FP: inhibitors of Tn7 peptide binding to fibrin DD(E), primary screen, biochemical, fluorescence polarization, human fibrin, Tn7 probe; Fibrinogen beta chain (Homo sapiens), P02675; FP displacement of FITC-Tn7 peptide from fibrin DD(E); 0% = median of compound wells per plate; inhibition, % at 8.3 µM; actives 0.13% (n = 370,000);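 active = inhibition above the mean of compounds falling within the control limits plus 3 SD of them, cut at about 14% in these data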
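Also added: labelled Tn7 tracer, 0.1 µM; Assay system: human fibrin DD(E) protein; Amount: 2 µM fibrin DD(E); Schedule: 10 min compound pre-incubation, 3 h probe incubation at room temperature; Repeats: one replicate per compound; Read-out basis: percent inhibition; Measured by: fluorescence polarization of the labelled Tn7 tracer.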
Tn6 DDE ctr: counter-screen for inhibitors of Tn6 peptide binding to fibrin DD(E). shares compounds with DDE Tn6 FP inh. TRITC-Tn6 fluorescence polarization displacement; 0% = median of compound wells, not DMSO. inhibition, % at 8.3 µM. actives 2% (n = 680). AID 720621;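 active = inhibition above the mean of test compounds lying between the control limits plus 3 SD of those, cut at about 14% in these data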
DDE Tn6 confirm: inhibitors of Tn6 peptide binding to fibrin DD(E), confirmation, biochemical, fluorescence polarization, human fibrin, Tn6 probe; shares compounds with DDE Tn6 FP inh; FP displacement of TRITC-Tn6 peptide from DD(E); 0% = per-plate median of test wells; inhibition, % at 8.3 µM; actives 10% (n = 680); AID 720631, 2013;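 active = inhibition above the mean of compounds lying within the control limits plus 3 SD, cut at about 16% in these data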
Each line names hits and unclear results; the compound was inactive in the other large screens (follow-up assays come after a bar, where shown).

Cc1c(CN2CCC(C(=O)Nc3ccc(Oc4ccccc4)nc3)CC2)cnn1C	DDE Tn6 FP inh 15 | Tn6 DDE ctr inactive | DDE Tn6 confirm inactive
CC(=O)N1CCN(C(=O)CCNS(=O)(=O)c2ccc(Br)cc2)CC1	DDE Tn6 FP inh 18 | Tn6 DDE ctr inactive | DDE Tn6 confirm inactive
COC(=O)c1cccc(NC(=S)N2CCN(c3ccccc3F)CC2)c1	DDE Tn6 FP inh 18 | Tn6 DDE ctr inactive | DDE Tn6 confirm inactive
O=C(Nc1cccc([N+](=O)[O-])c1)c1ccc([N+](=O)[O-])o1	DDE Tn6 FP inh 18 | Tn6 DDE ctr inactive | DDE Tn6 confirm inactive
Cc1cc2cc(CNC(=O)Nc3ccc(Cl)c(Cl)c3)ccc2n1C	CendR NRP1 mod 19, DDE Tn6 FP inh 96 | Tn6 DDE ctr inactive | DDE Tn6 confirm 35
CC(C)CNC(=O)OCc1cn(Cc2ccccc2F)nn1	none (no result: CendR NRP1 mod, aDG glyco up)
CCN(CC)c1cccc(OCC(=O)N(C)CCC#N)c1	DDE Tn6 FP inh 88 | Tn6 DDE ctr inactive | DDE Tn6 confirm inactive
Oc1ccc(C[C@H]2CN([C@@H](Cc3ccccc3)CN3CCC[C@@H]3CN3C(=S)NC[C@@H]3Cc3ccccc3)C(=S)N2CC2CCCCC2)cc1	none
O=C1NC[C@@H](c2ccccc2)OC(=O)[C@@H](Cc2ccc(F)cc2)CC/C=C/C[C@@H]1CC(=O)N(CCO)Cc1ccccc1	CendR NRP1 mod 31, DDE Tn6 FP inh 16 | Tn6 DDE ctr inactive | DDE Tn6 confirm inactive
COc1cccc(C2c3[nH]c4ccccc4c3CCN2C(=O)c2ccccc2F)c1OC (configuration not stated)	none
CCc1ccc(-n2ncc(Cl)c(Oc3ccc(OC)cc3)c2=O)cc1	none (no result: CendR NRP1 mod, aDG glyco up)
Cc1cc2cc(CNC(=S)Nc3ccc(OC(F)F)cc3)ccc2n1C	DDE Tn6 FP inh 20 | Tn6 DDE ctr inactive | DDE Tn6 confirm inactive
C[C@@H]1CN([C@H](C)CO)C(=O)c2cc(NC(=O)Nc3ccc(C(F)(F)F)cc3)ccc2O[C@H]1CN(C)S(=O)(=O)c1cccs1	DDE Tn6 FP inh 54 | Tn6 DDE ctr inactive | DDE Tn6 confirm inactive
Cn1c(SCC(=O)NNC(=O)c2ccccc2Br)nnc1C(F)(F)F	none
CCOC(=O)[C@@]12CCCC=C1N(CCc1ccc(Cl)cc1)C(=O)[C@H]2CC(=O)NCc1cccs1	none (no result: CendR NRP1 mod, aDG glyco up)
COc1ccc(NC(=O)C2CCCN2C(=O)NC2CCCCC2)cc1 (configuration not stated)	DDE Tn6 FP inh 17 | Tn6 DDE ctr inactive | DDE Tn6 confirm inactive
C[C@@H]1CN([C@@H](C)CO)C(=O)Cc2cc(NC(=O)Nc3ccc(C(F)(F)F)cc3)ccc2O[C@@H]1CN(C)S(=O)(=O)c1ccc(Cl)cc1	DDE Tn6 FP inh 32 | Tn6 DDE ctr inactive | DDE Tn6 confirm inactive
COC(=O)C1CCN(C2CN(Cc3cn(Cc4ccc(C(F)(F)F)cc4)nn3)S(=O)(=O)C2)CC1 (configuration not stated)	none (no result: CendR NRP1 mod, aDG glyco up)
COc1ccc(OC)c(NC(=O)CSc2nnc(CNC(=O)c3ccccc3F)o2)c1	none
CCc1nnc(SCC(=O)N2CCCc3ccccc32)nc1CC	none
Oc1ccccc1C1CC(c2cccs2)=NC(c2cccc(Br)c2)N1 (configuration not stated)	DDE Tn6 FP inh 105 | Tn6 DDE ctr inactive | DDE Tn6 confirm inactive
COCC(=O)NCc1ccc2c(c1)cc(C)n2C	DDE Tn6 FP inh 21 | Tn6 DDE ctr inactive | DDE Tn6 confirm inactive
CCOc1ccc(CC(=O)NCc2ccc3c(c2)cc(C)n3C)cc1	DDE Tn6 FP inh 45 | Tn6 DDE ctr inactive | DDE Tn6 confirm inactive
O=C(Cc1ccccc1Cl)Nc1ccc(S(=O)(=O)Nc2nccs2)cc1	none
COCCCNc1ccn2nc(-c3ccc(OCc4ccccc4)cc3)cc2n1	none
COc1ccc(NC(=O)C(c2cc3c(cc2[N+](=O)[O-])OCO3)N(C)Cc2ccccc2)cc1 (configuration not stated)	DDE Tn6 FP inh 31 | Tn6 DDE ctr inactive | DDE Tn6 confirm inactive
Cc1csc(NC(=O)C2(C)CCN2C(=O)C(C)C)c1C#N (configuration not stated)	none (no result: DDE Tn6 FP inh, Tn7 DDE FP)
CC1=CC(=O)C=CC1=Nc1ccc(N(C)C)cc1	DDE Tn6 FP inh 22 | Tn6 DDE ctr inactive | DDE Tn6 confirm inactive
Fc1ccccc1-c1nnc2c3ccccc3nc(N3CCOCC3)n12	DDE Tn6 FP inh 15 | Tn6 DDE ctr inactive | DDE Tn6 confirm inactive
O=[N+]([O-])c1ccc(N=Nc2ccc(O)cc2O)cc1	none
O=S(=O)(O)c1cc(Cl)cc(N=Nc2ccc(O)cc2O)c1O	DDE Tn6 FP inh 23 | Tn6 DDE ctr inactive | DDE Tn6 confirm 30
Cc1onc(-c2ccccc2Cl)c1C(=O)NCc1ccc2c(c1)cc(C)n2C	DDE Tn6 FP inh 22 | Tn6 DDE ctr inactive | DDE Tn6 confirm inactive
CN1[C@@H](Cc2ccccc2)COc2cc(N3CCSCC3)ccc2S1(=O)=O	none
Cc1cc2cc(CNC(=O)COc3ccccc3)ccc2n1C	DDE Tn6 FP inh 46 | Tn6 DDE ctr inactive | DDE Tn6 confirm inactive
CN(C)c1ccc(N=Nc2ccc(S(N)(=O)=O)cc2)cc1	none
Cc1ccc(S(=O)(=O)NCc2ccc3c(c2)cc(C)n3C)cc1	DDE Tn6 FP inh 71 | Tn6 DDE ctr inactive | DDE Tn6 confirm inactive
C[C@H](CO)N1C[C@H](C)[C@H](CN(C)C(=O)Nc2cccc3ccccc23)Oc2ncc(Br)cc2C1=O	none (no result: CendR NRP1 mod, aDG glyco up)
CCCN1CCN(C(=O)Nc2ccc(OCC)cc2)CC1	DDE Tn6 FP inh 15 | Tn6 DDE ctr inactive | DDE Tn6 confirm inactive
CCOC(=O)N1CCN(C(=O)C[C@H]2C(=O)N(CCCOC)C3=CCCC[C@@]32C(=O)OCC)CC1	DDE Tn6 FP inh 15 (no result: CendR NRP1 mod, aDG glyco up) | Tn6 DDE ctr inactive | DDE Tn6 confirm inactive
COc1ccc(-n2c(COc3ccccc3)nnc2SCc2nc3ccccc3[nH]2)cc1	DDE Tn6 FP inh 18 (no result: CendR NRP1 mod, aDG glyco up) | Tn6 DDE ctr inactive | DDE Tn6 confirm inactive
O=C1C(Cl)=C(NCCc2ccccc2)C(=O)c2ccccc21	none
CC[C@]12c3[nH]c4ccccc4c3CCN1C(=O)C(CC(=O)NCCc1ccccn1)C[C@@H]2C(=O)N1CCN(C(=O)C2CC2)CC1 (some centres not stated)	none
O=C(CCNC(=O)c1ccco1)Nc1ccc(C(F)(F)F)cc1	none
CCN(CC)c1ccc2nc3ccc(N)cc3[n+](-c3ccccc3)c2c1	DDE Tn6 FP inh active | Tn6 DDE ctr inactive | DDE Tn6 confirm 93
O=C1C(Cl)=C(Nc2ccccc2)C(=O)c2ccccc21	none
Cc1ccc(S(=O)(=O)N2[C@@H](c3ccc(C(C)(C)C)cc3)C(C(=O)O)=CC[C@H]2c2ccc(Cl)c(Cl)c2)cc1	none
COc1ccc(CN2C(=O)C(CC(=O)NC3CCCCC3)CC(C(=O)N(C(C)C)C(C)C)=C2C)cc1 (configuration not stated)	none
Nc1sccc1C(=O)c1ccccc1	DDE Tn6 FP inh 15 (no result: CendR NRP1 mod, aDG glyco up) | Tn6 DDE ctr inactive | DDE Tn6 confirm inactive

Bioassay records as filed in PubChem BioAssay.
